From ChEMBL document CHEMBL4689842, “EUbOPEN Chemogenomics Library wave 1” (2021)

Legend:
Type in all cases: toxicity, cell-based
[1] = tested on: U2OS; assay: Incucyte cell viability with U2OS; conditions: human, 10 µM, compound concentration 10 uM; note: filed as whole numbers so only -1 and 0 and 1 occur
[2] = tested on: Fibroblast; assay: Multiplex assay against human fibroblast
Procedure, shortened: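 Hoechst33342, BioTracker Green Microtubule Cytoskeleton Dye, MitoTracker Red and Annexin V Alexa Fluor 680 were added to live cells at seeding, and imaging on a CQ1 microscope at 37°C and 5% CO2 followed compound addition. Gating by CellPathfinder machine learning separated cells into Hoechst high-intensity objects or normal cells, then normal cells into healthy, pyknosed or fragmented nuclei, then pyknosed cells into mitotic or apoptotic. Per cents of healthy-nucleus cells are reported for the tubulin, mitochondrial-mass and membrane-permeability phenotypes.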

[3] = tested on: Fibroblast; assay: Incucyte cell viability with human fibroblast; conditions: 10 µM, compound concentration 10 uM; note: filed as whole numbers so only -1 and 0 and 1 occur
[4] = 6 h, replicate number 1, timepoint 6 hours
[5] = 12 h, replicate number 1, timepoint 12 hours
[6] = 18 h, replicate number 1, timepoint 18 hours
[7] = 24 h, replicate number 1, timepoint 24 hours
[8] = 12 h, 1 µM, compound concentration 1 uM, replicate 1
[9] = 12 h, 1 µM, compound concentration 1 uM, replicate 2
[10] = 12 h, 10 µM, compound concentration 10 uM, replicate 1
[11] = 12 h, 10 µM, compound concentration 10 uM, replicate 2
[12] = 24 h, 1 µM, compound concentration 1 uM, replicate 1
[13] = 24 h, 1 µM, compound concentration 1 uM, replicate 2
[14] = 24 h, 10 µM, compound concentration 10 uM, replicate 1
[15] = 24 h, 10 µM, compound concentration 10 uM, replicate 2
[16] = 0 h, replicate number 1, timepoint 0 hours
[17] = 0 h, replicate number 2, timepoint 0 hours

SMILES: Cc1ccc(NC(=O)Nc2cc(C(F)(F)F)ccc2F)cc1Nc1ccc2c(c1)NC(=O)/C2=C\c1ccc[nH]1
- Growth Rate [1, 4]: 1
- Growth Rate [1, 5]: 0
- Growth Rate ([1]; 12 h, replicate number 2, timepoint 12 hours): 1
- Growth Rate [1, 6]: 0
- Growth Rate [1, 7]: 0
- Population Apoptotic (%) [2, 8]: 36%
- Population Fragmented Nuclei (%) [2, 8]: 13%
- Population Healthy Nuclei (%) [2, 8]: 59%
- Population Hoechst High Intensity Objects (%) [2, 8]: 10%
- Population Membrane Permeable-Phenotype (%) [2, 8]: 58%
- Population Mitochondria Different-Phenotype (%) [2, 8]: 0%
- Population Mitotic Cells (%) [2, 8]: 63%
- Population Normal (%) [2, 8]: 89%
- Population Pyknosed Nuclei (%) [2, 8]: 27%
- Population Tubulin-Different-Phenotype (%) [2, 8]: 36%
- Total Cell Count [2, 8]: 178
- Population Apoptotic (%) [2, 9]: 100%
- Population Fragmented Nuclei (%) [2, 9]: 60%
- Population Healthy Nuclei (%) [2, 9]: 36%
- Population Hoechst High Intensity Objects (%) [2, 9]: 50%
- Population Membrane Permeable-Phenotype (%) [2, 9]: 63%
- Population Mitochondria Different-Phenotype (%) [2, 9]: 18%
- Population Mitotic Cells (%) [2, 9]: 0%
- Population Normal (%) [2, 9]: 49%
- Population Pyknosed Nuclei (%) [2, 9]: 3%
- Population Tubulin-Different-Phenotype (%) [2, 9]: 54%
- Total Cell Count [2, 9]: 61
- Population Apoptotic (%) [2, 10]: 66%
- Population Fragmented Nuclei (%) [2, 10]: 15%
- Population Healthy Nuclei (%) [2, 10]: 52%
- Population Hoechst High Intensity Objects (%) [2, 10]: 17%
- Population Membrane Permeable-Phenotype (%) [2, 10]: 4%
- Population Mitochondria Different-Phenotype (%) [2, 10]: 3%
- Population Mitotic Cells (%) [2, 10]: 33%
- Population Normal (%) [2, 10]: 82%
- Population Pyknosed Nuclei (%) [2, 10]: 32%
- Population Tubulin-Different-Phenotype (%) [2, 10]: 5%
- Total Cell Count [2, 10]: 210
- Population Apoptotic (%) [2, 11]: 20%
- Population Fragmented Nuclei (%) [2, 11]: 50%
- Population Healthy Nuclei (%) [2, 11]: 40%
- Population Hoechst High Intensity Objects (%) [2, 11]: 20%
- Population Membrane Permeable-Phenotype (%) [2, 11]: 0%
- Population Mitochondria Different-Phenotype (%) [2, 11]: 19%
- Population Mitotic Cells (%) [2, 11]: 80%
- Population Normal (%) [2, 11]: 80%
- Population Pyknosed Nuclei (%) [2, 11]: 9%
- Population Tubulin-Different-Phenotype (%) [2, 11]: 0%
- Total Cell Count [2, 11]: 65
- Population Apoptotic (%) [2, 12]: 28%
- Population Fragmented Nuclei (%) [2, 12]: 10%
- Population Healthy Nuclei (%) [2, 12]: 61%
- Population Hoechst High Intensity Objects (%) [2, 12]: 8%
- Population Membrane Permeable-Phenotype (%) [2, 12]: 51%
- Population Mitochondria Different-Phenotype (%) [2, 12]: 0%
- Population Mitotic Cells (%) [2, 12]: 71%
- Population Normal (%) [2, 12]: 91%
- Population Pyknosed Nuclei (%) [2, 12]: 27%
- Population Tubulin-Different-Phenotype (%) [2, 12]: 31%
- Total Cell Count [2, 12]: 179
- Population Apoptotic (%) [2, 13]: 100%
- Population Fragmented Nuclei (%) [2, 13]: 61%
- Population Healthy Nuclei (%) [2, 13]: 34%
- Population Hoechst High Intensity Objects (%) [2, 13]: 55%
- Population Membrane Permeable-Phenotype (%) [2, 13]: 55%
- Population Mitochondria Different-Phenotype (%) [2, 13]: 11%
- Population Mitotic Cells (%) [2, 13]: 0%
- Population Normal (%) [2, 13]: 44%
- Population Pyknosed Nuclei (%) [2, 13]: 3%
- Population Tubulin-Different-Phenotype (%) [2, 13]: 55%
- Total Cell Count [2, 13]: 59
- Population Apoptotic (%) [2, 14]: 51%
- Population Fragmented Nuclei (%) [2, 14]: 18%
- Population Healthy Nuclei (%) [2, 14]: 61%
- Population Hoechst High Intensity Objects (%) [2, 14]: 17%
- Population Membrane Permeable-Phenotype (%) [2, 14]: 5%
- Population Mitochondria Different-Phenotype (%) [2, 14]: 3%
- Population Mitotic Cells (%) [2, 14]: 48%
- Population Normal (%) [2, 14]: 82%
- Population Pyknosed Nuclei (%) [2, 14]: 20%
- Population Tubulin-Different-Phenotype (%) [2, 14]: 5%
- Total Cell Count [2, 14]: 237
- Population Apoptotic (%) [2, 15]: 50%
- Population Fragmented Nuclei (%) [2, 15]: 54%
- Population Healthy Nuclei (%) [2, 15]: 41%
- Population Hoechst High Intensity Objects (%) [2, 15]: 29%
- Population Membrane Permeable-Phenotype (%) [2, 15]: 0%
- Population Mitochondria Different-Phenotype (%) [2, 15]: 5%
- Population Mitotic Cells (%) [2, 15]: 50%
- Population Normal (%) [2, 15]: 70%
- Population Pyknosed Nuclei (%) [2, 15]: 4%
- Population Tubulin-Different-Phenotype (%) [2, 15]: 10%
- Total Cell Count [2, 15]: 65
- Growth Rate [3, 16]: 0
- Growth Rate [3, 4]: 0
- Growth Rate [3, 5]: 0
- Growth Rate [3, 6]: 0
- Growth Rate [3, 7]: 0

SMILES: CCOC(=O)CCNc1cc(N2CCc3ccccc3CC2)nc(-c2ccccn2)n1
- Growth Rate [1, 16]: 0
- Growth Rate [1, 17]: 1
- Growth Rate [1, 4]: 0
- Growth Rate [1, 5]: 0
- Growth Rate [1, 6]: 0
- Growth Rate [1, 7]: 0
- Population Apoptotic (%) [2, 8]: 89%
- Population Fragmented Nuclei (%) [2, 8]: 22%
- Population Healthy Nuclei (%) [2, 8]: 60%
- Population Hoechst High Intensity Objects (%) [2, 8]: 16%
- Population Membrane Permeable-Phenotype (%) [2, 8]: 8%
- Population Mitochondria Different-Phenotype (%) [2, 8]: 4%
- Population Mitotic Cells (%) [2, 8]: 10%
- Population Normal (%) [2, 8]: 83%
- Population Pyknosed Nuclei (%) [2, 8]: 16%
- Population Tubulin-Different-Phenotype (%) [2, 8]: 5%
- Total Cell Count [2, 8]: 214
- Population Apoptotic (%) [2, 9]: 100%
- Population Fragmented Nuclei (%) [2, 9]: 47%
- Population Healthy Nuclei (%) [2, 9]: 42%
- Population Hoechst High Intensity Objects (%) [2, 9]: 33%
- Population Membrane Permeable-Phenotype (%) [2, 9]: 0%
- Population Mitochondria Different-Phenotype (%) [2, 9]: 11%
- Population Mitotic Cells (%) [2, 9]: 0%
- Population Normal (%) [2, 9]: 66%
- Population Pyknosed Nuclei (%) [2, 9]: 9%
- Population Tubulin-Different-Phenotype (%) [2, 9]: 11%
- Total Cell Count [2, 9]: 63
- Population Apoptotic (%) [2, 10]: 68%
- Population Fragmented Nuclei (%) [2, 10]: 29%
- Population Healthy Nuclei (%) [2, 10]: 50%
- Population Hoechst High Intensity Objects (%) [2, 10]: 17%
- Population Membrane Permeable-Phenotype (%) [2, 10]: 10%
- Population Mitotic Cells (%) [2, 10]: 31%
- Population Normal (%) [2, 10]: 82%
- Population Pyknosed Nuclei (%) [2, 10]: 20%
- Population Tubulin-Different-Phenotype (%) [2, 10]: 13%
- Total Cell Count [2, 10]: 175
- Population Apoptotic (%) [2, 11]: 66%
- Population Fragmented Nuclei (%) [2, 11]: 57%
- Population Healthy Nuclei (%) [2, 11]: 35%
- Population Hoechst High Intensity Objects (%) [2, 11]: 40%
- Population Membrane Permeable-Phenotype (%) [2, 11]: 33%
- Population Mitochondria Different-Phenotype (%) [2, 11]: 6%
- Population Mitotic Cells (%) [2, 11]: 33%
- Population Normal (%) [2, 11]: 60%
- Population Pyknosed Nuclei (%) [2, 11]: 7%
- Population Tubulin-Different-Phenotype (%) [2, 11]: 73%
- Total Cell Count [2, 11]: 70
- Population Apoptotic (%) [2, 12]: 76%
- Population Fragmented Nuclei (%) [2, 12]: 23%
- Population Healthy Nuclei (%) [2, 12]: 63%
- Population Hoechst High Intensity Objects (%) [2, 12]: 12%
- Population Membrane Permeable-Phenotype (%) [2, 12]: 11%
- Population Mitochondria Different-Phenotype (%) [2, 12]: 1%
- Population Mitotic Cells (%) [2, 12]: 23%
- Population Normal (%) [2, 12]: 87%
- Population Pyknosed Nuclei (%) [2, 12]: 13%
- Population Tubulin-Different-Phenotype (%) [2, 12]: 1%
- Total Cell Count [2, 12]: 225
- Population Apoptotic (%) [2, 13]: 100%
- Population Fragmented Nuclei (%) [2, 13]: 60%
- Population Healthy Nuclei (%) [2, 13]: 34%
- Population Hoechst High Intensity Objects (%) [2, 13]: 26%
- Population Membrane Permeable-Phenotype (%) [2, 13]: 0%
- Population Mitochondria Different-Phenotype (%) [2, 13]: 14%
- Population Mitotic Cells (%) [2, 13]: 0%
- Population Normal (%) [2, 13]: 73%
- Population Pyknosed Nuclei (%) [2, 13]: 4%
- Population Tubulin-Different-Phenotype (%) [2, 13]: 14%
- Total Cell Count [2, 13]: 56
- Population Apoptotic (%) [2, 14]: 82%
- Population Fragmented Nuclei (%) [2, 14]: 34%
- Population Healthy Nuclei (%) [2, 14]: 50%
- Population Hoechst High Intensity Objects (%) [2, 14]: 15%
- Population Membrane Permeable-Phenotype (%) [2, 14]: 6%
- Population Mitochondria Different-Phenotype (%) [2, 14]: 6%
- Population Mitotic Cells (%) [2, 14]: 17%
- Population Normal (%) [2, 14]: 84%
- Population Pyknosed Nuclei (%) [2, 14]: 15%
- Population Tubulin-Different-Phenotype (%) [2, 14]: 7%
- Total Cell Count [2, 14]: 180
- Population Apoptotic (%) [2, 15]: 100%
- Population Fragmented Nuclei (%) [2, 15]: 53%
- Population Healthy Nuclei (%) [2, 15]: 41%
- Population Hoechst High Intensity Objects (%) [2, 15]: 33%
- Population Membrane Permeable-Phenotype (%) [2, 15]: 11%
- Population Mitochondria Different-Phenotype (%) [2, 15]: 11%
- Population Mitotic Cells (%) [2, 15]: 0%
- Population Normal (%) [2, 15]: 66%
- Population Pyknosed Nuclei (%) [2, 15]: 4%
- Population Tubulin-Different-Phenotype (%) [2, 15]: 41%
- Total Cell Count [2, 15]: 62
- Growth Rate [3, 17]: 0
- Growth Rate [3, 4]: 1
- Growth Rate [3, 5]: 1
- Growth Rate [3, 6]: 1
- Growth Rate [3, 7]: 1
